Measured values published in ChEMBL document CHEMBL1155070, “New endomorphin analogues containing alicyclic beta-amino acids: influence on bioactive conformation and pharmacological profile” (J Med Chem, 2008).

What was measured:
[1] = molecular target: Delta-type opioid receptor (Rattus norvegicus, UniProt P33533); test: Displacement of [3H]Ile5,6deltorphin-2 from delta opioid receptor in Wistar rat brain
Method in brief: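 Competition binding on crude male Wistar rat forebrain membranes (0.2-0.5 mg protein/tube) in 50 mM Tris-HCl pH 7.4. Filtration, scintillation counting. Ki from nonlinear fit plus Cheng-Prusoff. Mean ± SEM, ≥3 independent runs in duplicate.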

[2] = species: Rattus norvegicus; test: (§1) Half life in rat brain membrane homogenate; assay type: ADME
[3] = as §1; assay type: ADME

Sequence of Delta-type opioid receptor (P33533 whole entry): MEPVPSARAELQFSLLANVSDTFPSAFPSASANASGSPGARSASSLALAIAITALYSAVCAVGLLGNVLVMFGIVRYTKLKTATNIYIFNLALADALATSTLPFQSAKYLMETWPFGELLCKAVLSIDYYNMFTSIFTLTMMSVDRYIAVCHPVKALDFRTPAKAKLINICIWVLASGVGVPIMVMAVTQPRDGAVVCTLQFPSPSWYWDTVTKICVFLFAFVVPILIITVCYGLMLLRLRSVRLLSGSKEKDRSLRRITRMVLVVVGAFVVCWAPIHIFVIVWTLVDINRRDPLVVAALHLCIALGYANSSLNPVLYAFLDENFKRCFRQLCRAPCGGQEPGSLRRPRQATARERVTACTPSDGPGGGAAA

`NC(=O)[C@H](Cc1ccccc1)NC(=O)[C@H](Cc1c[nH]c2ccccc12)NC(=O)[C@H]1CCC[C@@H]1NC(=O)[C@@H](N)Cc1ccc(O)cc1` gave a Ki [1] of 3.08 µM.
`NC(=O)[C@H](Cc1ccccc1)NC(=O)[C@H](Cc1ccccc1)NC(=O)[C@@H]1CCC[C@H]1NC(=O)[C@@H](N)Cc1ccc(O)cc1` showed a Ki [1] of 1.41 µM.
With `NC(=O)[C@H](Cc1ccccc1)NC(=O)[C@H](Cc1ccccc1)NC(=O)[C@H]1CCC[C@@H]1NC(=O)[C@@H](N)Cc1ccc(O)cc1` the Ki [1] was 4.23 µM.
With `NC(=O)[C@H](Cc1ccccc1)NC(=O)[C@H](Cc1c[nH]c2ccccc12)NC(=O)[C@H]1CCCC[C@@H]1NC(=O)[C@@H](N)Cc1ccc(O)cc1` the Ki [1] was 9.62 µM.
Work on `NC(=O)[C@H](Cc1ccccc1)NC(=O)[C@H](Cc1c[nH]c2ccccc12)NC(=O)[C@@H]1CCCC[C@H]1NC(=O)[C@@H](N)Cc1ccc(O)cc1` yielded a Ki [1] of over 10 µM.
For `NC(=O)[C@H](Cc1ccccc1)NC(=O)[C@H](Cc1ccccc1)NC(=O)[C@@H]1CCCN1C(=O)[C@@H](N)Cc1ccc(O)cc1` [ENDOMORPHIN 2], the t1/2 [2] was 3.8 h.
With `NC(=O)[C@H](Cc1ccccc1)NC(=O)[C@H](Cc1ccccc1)NC(=O)[C@H]1CCCC[C@@H]1NC(=O)[C@@H](N)Cc1ccc(O)cc1` the Ki [1] was over 10 µM.
Work on `NC(=O)[C@H](Cc1ccccc1)NC(=O)[C@H](Cc1ccccc1)NC(=O)[C@H]1CCC[C@H]1NC(=O)[C@@H](N)Cc1ccc(O)cc1` yielded a half-life [3] of over 12 h and a Ki [1] of 4.8 µM.
`NC(=O)[C@H](Cc1ccccc1)NC(=O)[C@H](Cc1ccccc1)NC(=O)[C@H]1CCCC[C@H]1NC(=O)[C@@H](N)Cc1ccc(O)cc1` gave a half-life [3] of over 12 h and a Ki [1] of 0.812 µM.
`NC(=O)[C@H](Cc1ccccc1)NC(=O)[C@H](Cc1c[nH]c2ccccc12)NC(=O)[C@H]1CCCC[C@H]1NC(=O)[C@@H](N)Cc1ccc(O)cc1` showed a half-life [3] of over 12 h and a Ki [1] of 2.76 µM.
In the case of `NC(=O)[C@H](Cc1ccccc1)NC(=O)[C@H](Cc1c[nH]c2ccccc12)NC(=O)[C@H]1CCC[C@H]1NC(=O)[C@@H](N)Cc1ccc(O)cc1`, the half-life [3] is reported as over 12 h and the Ki [1] is reported as 1.34 µM.
Work on `NC(=O)[C@H](Cc1ccccc1)NC(=O)[C@H](Cc1c[nH]c2ccccc12)NC(=O)[C@@H]1CCCN1C(=O)[C@@H](N)Cc1ccc(O)cc1` [ENDOMORPHIN-1] yielded a t1/2 [2] of 4.9 h.
In the case of `NC(=O)[C@H](Cc1ccccc1)NC(=O)[C@H](Cc1ccccc1)NC(=O)[C@@H]1CCCC[C@@H]1NC(=O)[C@@H](N)Cc1ccc(O)cc1`, the Ki [1] is reported as over 10 µM.
With `NC(=O)[C@H](Cc1ccccc1)NC(=O)[C@H](Cc1ccccc1)NC(=O)[C@@H]1CCC[C@@H]1NC(=O)[C@@H](N)Cc1ccc(O)cc1` the Ki [1] was over 10 µM.
With `NC(=O)[C@H](Cc1ccccc1)NC(=O)[C@H](Cc1c[nH]c2ccccc12)NC(=O)[C@@H]1CCCC[C@@H]1NC(=O)[C@@H](N)Cc1ccc(O)cc1` the Ki [1] was over 10 µM.
`NC(=O)[C@H](Cc1ccccc1)NC(=O)[C@H](Cc1c[nH]c2ccccc12)NC(=O)[C@@H]1CCC[C@H]1NC(=O)[C@@H](N)Cc1ccc(O)cc1` gave a Ki [1] of 0.67 µM.
With `NC(=O)[C@H](Cc1ccccc1)NC(=O)[C@H](Cc1c[nH]c2ccccc12)NC(=O)[C@@H]1CCC[C@@H]1NC(=O)[C@@H](N)Cc1ccc(O)cc1` the Ki [1] was over 10 µM.
Work on `NC(=O)[C@H](Cc1ccccc1)NC(=O)[C@H](Cc1ccccc1)NC(=O)[C@@H]1CCCC[C@H]1NC(=O)[C@@H](N)Cc1ccc(O)cc1` yielded a Ki [1] of 0.439 µM.
